Data set [1] in a line: Cytotoxicity against human MCF12A cells at 250 uM after 48 hrs by SRB assay. Type of data set: cell-based, MCF-12A. Particulars: read-out: INH; call rule not given here. The procedure, abridged: (§1)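 Cells grown in RPMI with 10% fetal calf serum at 37 °C, 5% CO2, replated 24 h before use, >90% trypan blue viability. DMSO stocks (1 mg/ml) diluted in medium; 48 h exposure at 37 °C, triplicate wells, concentrations up to 250 µM. Fixed with cold TCA, SRB stained, dye solubilized in 10 mM Tris pH 10.5, A570. Percent inhibition calculated versus untreated cells after subtracting cell-free blanks.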
(In general: In SRB staining, fixed cells bind dye roughly in proportion to their protein.)

The subject of data set [2] is MCF7. Kind of data set: Antiproliferative activity against human MCF7 cells after 48 hrs by SRB assay. Type of data set: functional, cell-based. The procedure, abridged: as §1
For data set [3], the system named is MCF7. Kind of data set: Antiproliferative activity against human MCF7 cells at 250 uM after 48 hrs by SRB assay. The data set is classed as functional, cell-based. Particulars: for inhibition at 250 µM: Homo sapiens, MCF7, 48 h. The procedure, abridged:
as §1

The subject of data set [4] is CCRF-CEM. Kind of data set: Antiproliferative activity against human CEM cells after 48 hrs by SRB assay. The data set is classed as functional, cell-based. A digest of the protocol: as §1
For data set [5], the system named is CCRF-CEM. As to the kind of experiment: Antiproliferative activity against human CEM cells at 250 uM after 48 hrs by SRB assay. Type of data set: functional. The procedure, abridged: as §1
Data set [6] in a line: Cytotoxicity against human MCF12A cells after 48 hrs by SRB assay. Type of data set: cell-based, MCF-12A. A digest of the protocol:
as §1

Data set [7] has as its system CCRF-CEM. Kind of data set: Cytotoxicity against human CEM cells assessed as early apoptotic cells at 120 uM after 24 hrs by Annexin-V-FITC and porpidium iodide staining based flow cytometry. The data set is classed as functional. A digest of the protocol:
(§2)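 CEM cells at 10⁶/ml incubated 24 h at 37 °C with 120 µM agent from fresh DMSO stocks. Cells then washed in ice-cold PBS and taken into binding buffer (10 mM HEPES, 140 mM NaCl, 2.5 mM CaCl2). Annexin V-FITC and PI were added for 15 min in the dark at ambient temperature. Flow cytometry read 520/620 nm, gated on forward scatter to remove debris, counting 10,000 cells. Three experiments.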
(In general: In flow cytometry, cells or beads pass a laser one at a time.)

For data set [8], the system named is CCRF-CEM. Kind of data set: Cytotoxicity against human CEM cells assessed as viable cells at 120 uM after 24 hrs by Annexin-V-FITC and porpidium iodide staining based flow cytometry. Particulars: read-out: Activity. The data set is classed as functional. The procedure, abridged: as §2
Data set [9] relates to CCRF-CEM. Kind of data set: Cytotoxicity against human CEM cells assessed as late apoptotic/necrotic cells at 120 uM after 24 hrs by Annexin-V-FITC and porpidium iodide staining based flow cytometry. Type of data set: functional. A digest of the protocol: as §2
Where [10] appears, read: Homo sapiens, MCF7, 48 h, read-out: IC50.
The mark [11] stands for this setting: Homo sapiens, CCRF-CEM, 48 h, read-out: IC50.
The mark [12] stands for this setting: Homo sapiens, MCF-12A, 48 h, read-out: IC50.

For `COC(=O)C[C@H](O)[C@@H]1O[C@@H](c2ccccc2)[C@@H](O)[C@@H]1O`, in [1], the cytotoxicity at 48 h, 250 µM was less than 50%. For the same compound, the IC50 result in data set [2] (mcf7), in data set [4] (ccrf-cem) and in [6] (mcf-12a) was “Not Active” each time. Besides, the inhibition at 250 µM in data set [3] and in [5] was less than 50% each time.

`O=C1C[C@@H](O)[C@@H]2O[C@H](c3ccccc3)[C@@H](O)[C@@H]2O1`: the cytotoxicity at 48 h, 250 µM in [1] is less than 50%. The IC50 result in data set [2] (mcf7), in [4] (ccrf-cem) and in data set [6] (mcf-12a) was “Not Active” throughout. The Inhibition in [3] (mcf7) is recorded as less than 50%. In [5], the inhibition at 250 µM is less than 50%.

Turning to `COC(=O)C[C@H](O)[C@H]1O[C@@H](c2ccccc2)[C@H](O)[C@H]1O`, the cytotoxicity at 48 h, 250 µM in data set [1] was less than 50%. Moreover, the IC50 entry in data set [2] (mcf7), in [4] (ccrf-cem) and in [6] (mcf-12a) was “Not Active” in each case. In addition, the inhibition at 250 µM in data set [3] and in data set [5] was less than 50% each time.

For the compound `COC(=O)C[C@H](O)[C@@H]1O[C@@H](c2ccccc2)[C@H](O)[C@@H]1O`, the cytotoxicity at 48 h, 250 µM in [1] was less than 50%. Also, the IC50 entry in [2] (mcf7), in [4] (ccrf-cem) and in data set [6] (mcf-12a) was “Not Active” throughout. Moreover, the inhibition at 250 µM in data set [3] and in data set [5] was less than 50% throughout.

For the compound `COC(=O)C[C@@H](O)[C@@H]1O[C@H](c2ccccc2)[C@@H](O)[C@@H]1O` (mixture of isomers), the cytotoxicity at 48 h, 250 µM in data set [1] is less than 50%. Further, the IC50 result in [2] (mcf7), in [4] (ccrf-cem) and in [6] (mcf-12a) was “Not Active” throughout. For the same compound, the inhibition at 250 µM in data set [3] and in data set [5] was less than 50% each time.

Take `O=C1C=C[C@@H]2O[C@H](c3ccccc3)[C@@H](O)[C@@H]2O1` [ALTHOLACTONE]: the Activity in [7] is 33%; in data set [9], 19%. The viability at 120 µM in data set [8] is 19%. The IC50 in [2] (setting [10]) worked out at 124 µM; in data set [4] (setting [11]), 19 µM; in data set [6] (setting [12]), 120 µM.

For `O=C1C=C[C@H]2O[C@@H](c3ccccc3)[C@H](O)[C@H]2O1` [ENT-ALTHOLACTONE], the Activity worked out at 10% in [7] and 40% in [9]. In addition, the viability at 120 µM in data set [8] was determined as 19%. Moreover, the IC50 was determined as 100 µM in data set [2] (setting [10]), 24 µM in [4] (setting [11]) and 110 µM in data set [6] (setting [12]).

In general, IC50 refers to the concentration needed to halve the response being measured. What is called inhibition is the percentage by which the read-out fell short of the control. As a reminder, the Inhibition is the drop in the measured response relative to a control, in per cent.

The record behind these values is ChEMBL document CHEMBL1159063, “Apoptotic activities in closely related styryllactone stereoisomers toward human tumor cell lines: Investigation of synergism of styryllactone-induced apoptosis with TRAIL” (Bioorg Med Chem, 2010).
